In ChEMBL document CHEMBL3596140, “Bisleuconothine A Induces Autophagosome Formation by Interfering with AKT-mTOR Signaling Pathway” (J Nat Prod, 2015):
pIC50: −log10 of the molar value. The source made the active and inactive calls. The calls are words filed in the database; no cut-off is given here.

How the values were obtained:
A549 [1] = experiment: Cytostatic activity against human A549 cells by MTT assay; format: functional, cell-based
In short: (§1)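 A549 cells in medium with 10% FBS and 1% penicillin–streptomycin, exposed to compound for 48 h. MTT (5 mg/mL stock) added at the end of exposure, then 3 h further incubation. Formazan dissolved in DMSO and read at 550 nm (reference 700 nm) as a measure of succinate dehydrogenase activity. IC50 taken from the concentration–response curve. Microscopy used for confirmation.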

A549 [2] = experiment: Cytotoxicity against human A549 cells assessed as induction of cell death at 24 uM after 48 hrs by microscopic analysis; format: functional, cell-based
A549 [3] = experiment: Induction of reactive oxygen species generation in human A549 cells at 6 uM incubated in dark for 1 hr by H2DCFDA dye-based flow cytometric analysis; format: functional, cell-based
In short: (§2)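 A549 cells (4 × 10^5 cells/dish) preloaded with 20 μM H2DCFDA for 1 h, then exposed to compound (6 or 24 μM) for 1 h in the dark at 37 °C. H2O2 at 100 μM served as positive control. Cells washed, resuspended in FACS buffer with 0.3% BSA, and analysed by flow cytometry for intracellular DCF fluorescence intensity.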

A549 [4] = experiment: Induction of reactive oxygen species generation in human A549 cells at 24 uM incubated in dark for 1 hr by H2DCFDA dye-based flow cytometric analysis; format: functional, cell-based; in short: as §2
A549 [5] = experiment: Induction of apoptosis in human A549 cells at 24 uM after 24 hrs by FITC-annexin V/propidium iodide staining-based flow cytometric analysis; format: functional, cell-based
In short: (§3)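 A549 cells (5 × 10^5 cells/dish) exposed to compound (24 μM, or 100 nM for vinblastine) for 24 h. Cells washed twice with PBS and stained with FITC–annexin V plus propidium iodide in FACS buffer with 0.3% BSA. Quadrant distribution read by flow cytometry against untreated cells.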

A549 [6] = experiment: Effect on Bcl-XL protein expression in human A549 cells at 24 uM after 6 to 24 hrs by Western blot analysis; format: functional, cell-based
In short: (§4)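 Total lysates of A549 cells harvested at 0, 6, 12 and 24 h after exposure to 24 μM test agent or 100 nM vinblastine. Proteins resolved, transferred to PVDF and probed for Bcl-xL, Mcl-1, Bcl-2, Bax-1, Bid, PUMA, Bim, Bik and p53, with antibodies diluted in BlockAce and β-actin as loading reference.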

A549 [7] = experiment: Effect on Mcl-1 protein expression in human A549 cells at 24 uM after 6 to 24 hrs by Western blot analysis; format: functional, cell-based; in short: as §4
A549 [8] = experiment: Effect on Bcl-2 protein expression in human A549 cells at 24 uM after 6 to 24 hrs by Western blot analysis; format: functional, cell-based; in short: as §4
A549 [9] = experiment: Effect on Bax-1 protein expression in human A549 cells at 24 uM after 6 to 24 hrs by Western blot analysis; format: functional, cell-based; in short: as §4
A549 [10] = experiment: Effect on Bid protein expression in human A549 cells at 24 uM after 6 to 24 hrs by Western blot analysis; format: functional, cell-based; in short: as §4
A549 [11] = experiment: Effect on Puma protein expression in human A549 cells at 24 uM after 6 to 24 hrs by Western blot analysis; format: functional, cell-based; in short: as §4
A549 [12] = experiment: Effect on BimEL protein expression in human A549 cells at 24 uM after 6 to 24 hrs by Western blot analysis; format: functional, cell-based; in short: as §4
A549 [13] = experiment: Effect on Bik protein expression in human A549 cells at 24 uM after 6 to 24 hrs by Western blot analysis; format: functional, cell-based; in short: as §4
A549 [14] = experiment: Effect on p53 protein expression in human A549 cells at 24 uM after 6 to 24 hrs by Western blot analysis; format: functional, cell-based; in short: as §4
A549 [15] = experiment: Induction of autophagy in human A549 cells assessed as increase in LC3-2 expression at 6 uM by Western blot analysis; format: functional, cell-based; conditions: TDE = time-dependent effect
In short: (§5)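 A549 and MCF7 cells exposed to 6 μM compound, with everolimus 5 μM as autophagy positive control. Total lysates harvested at 0, 4, 8, 12 or 24 h. LC3-I and LC3-II (lipidated) levels assessed by Western blot with LC3B antibody.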

MCF7 = experiment: Induction of autophagy in human MCF7 cells assessed as LC3 lipidation at 6 uM after 4 to 24 hrs by Western blot analysis; format: functional, cell-based; in short: as §5
A549 [16] = experiment: Prevention of autophagosome degradation in human A549 cells assessed as upregulation of p62 expression at 6 uM after 6 hrs by Western blot analysis; format: functional, cell-based
In short: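 A549 cells kept in serum-free medium for 1 h, then exposed to 6 μM compound or 5 μM everolimus, with or without bafilomycin A1 (400 nM), for 6 h. LC3 and p62 levels in lysates assessed by Western blot to follow autophagic flux.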

A549 [17] = experiment: Induction of autophagic punctation in human A549 cells assessed as increase of puncta with LC3 at 6 uM after 6 hrs by immunofluorescence staining-based microscopic analysis relative to control; format: functional, cell-based
In short: (§6)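 A549 cells on chamber slides placed in serum-free medium for 1 h, then exposed for 6 h to 6 μM compound, 5 μM everolimus or 400 nM bafilomycin A1. Fixed in ice-cold methanol for 15 min at −20 °C and blocked. Stained for LC3B, LAMP2 and p62 with Alexa Fluor 488/546/647 secondaries, mounted with DAPI, and puncta assessed by fluorescence microscopy.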

A549 [18] = experiment: Induction of autophagic punctation in human A549 cells assessed as increase of puncta with p62 at 6 uM after 6 hrs by immunofluorescence staining-based microscopic analysis relative to control; format: functional, cell-based; in short: as §6
A549 [19] = experiment: Effect on localization of lysosome puncta with LAMP2 in human A549 cells at 6 uM after 6 hrs by immunofluorescence staining-based microscopic analysis relative to control; format: functional, cell-based; in short: as §6
[20] = molecular target: Serine/threonine-protein kinase mTOR (Homo sapiens) (UniProt P42345); experiment: Effect on mTOR phosphorylation at ser2448 in human A549 cells at 6 uM after 3 to 24 hrs by Western blot analysis; format: cell-based
In short: (§7)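 A549 total lysates harvested 3, 6, 12 or 24 h after exposure to 6 μM compound or 5 μM everolimus. Western blot on PVDF with antibodies to phospho-mTOR Ser2448, phospho-AKT Thr308 and Ser473, phospho-p70S6K Thr389, phospho-PDK1 Ser241 and PRAS40 Thr246, alongside total proteins and β-actin.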

[21] = molecular target: Serine/threonine-protein kinase mTOR (Homo sapiens) (UniProt P42345); experiment: Inhibition of mTOR in human A549 cells assessed as downregulation of p70S6K phosphorylation at thr389 at 6 uM after 3 to 24 hrs by Western blot analysis; format: cell-based; in short: as §7
A549 [22] = experiment: Inhibition of AKT in human A549 cells assessed as downregulation of PRAS40 phosphorylation at thr246 at 6 uM after 3 to 12 hrs by Western blot analysis; format: cell-based; in short: as §7
A549 [23] = experiment: Inhibition of AKT phosphorylation at thr308 in human A549 cells at 6 uM after 3 to 24 hrs by Western blot analysis; format: cell-based; in short: as §7
A549 [24] = experiment: Inhibition of AKT phosphorylation at Ser473 in human A549 cells at 6 uM after 3 to 6 hrs by Western blot analysis; format: cell-based; in short: as §7
[25] = molecular target: T1, 3-phosphoinositide-dependent protein kinase 1 (Homo sapiens) (UniProt O15530); experiment: Effect on PDK1 phosphorylation at Ser241 in human A549 cells at 6 uM after 3 to 24 hrs by Western blot analysis; format: cell-based; in short: as §7
T1 sequence (whole entry): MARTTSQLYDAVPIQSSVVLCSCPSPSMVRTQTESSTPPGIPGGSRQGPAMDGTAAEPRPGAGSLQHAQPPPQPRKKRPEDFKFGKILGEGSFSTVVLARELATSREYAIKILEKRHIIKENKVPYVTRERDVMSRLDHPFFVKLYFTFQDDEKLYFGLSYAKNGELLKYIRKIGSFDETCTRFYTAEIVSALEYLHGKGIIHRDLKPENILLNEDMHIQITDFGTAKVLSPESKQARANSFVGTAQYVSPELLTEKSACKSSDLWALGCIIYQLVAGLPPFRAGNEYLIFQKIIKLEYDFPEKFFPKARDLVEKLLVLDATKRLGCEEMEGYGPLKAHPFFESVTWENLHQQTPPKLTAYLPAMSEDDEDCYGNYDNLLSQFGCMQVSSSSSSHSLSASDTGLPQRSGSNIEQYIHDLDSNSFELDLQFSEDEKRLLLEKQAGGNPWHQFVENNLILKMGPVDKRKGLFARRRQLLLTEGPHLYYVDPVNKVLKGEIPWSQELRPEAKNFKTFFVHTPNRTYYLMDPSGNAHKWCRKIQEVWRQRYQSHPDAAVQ

A549 [26] = experiment: Effect on morphological changes in lysosome puncta in human A549 cells at 6 uM after 6 hrs by immunofluorescence staining-based microscopic analysis relative to control; format: functional, cell-based; in short: as §6
A549 [27] = experiment: Induction of autophagy in human A549 cells assessed as increase in LC3-2 expression at 6 uM after 4 to 24 hrs by Western blot analysis
A549 [28] = experiment: Cytostatic activity against human A549 cells after 48 hrs by MTT assay; format: functional, cell-based; in short: as §1
A549 [29] = experiment: Cytotoxicity against human A549 cells assessed as induction of cell death by microscopic analysis; format: functional, cell-based
A549 [30] = experiment: Induction of apoptosis in human A549 cells assessed as early apoptotic cells at 100 nM after 24 hrs by FITC-annexin V/propidium iodide staining-based flow cytometric analysis relative to control; format: functional; in short: as §3
A549 [31] = experiment: Induction of apoptosis in human A549 cells assessed as late apoptotic cells at 100 nM after 24 hrs by FITC-annexin V/propidium iodide staining-based flow cytometric analysis relative to control; format: functional; in short: as §3
A549 [32] = experiment: Downregulation of Bcl-XL protein expression in human A549 cells at 100 nM after 24 hrs by Western blot analysis; format: functional, cell-based; in short: as §4
A549 [33] = experiment: Downregulation of Mcl-1 protein expression in human A549 cells at 100 nM after 24 hrs by Western blot analysis; format: functional, cell-based; in short: as §4
A549 [34] = experiment: Downregulation of BimEL protein expression in human A549 cells at 100 nM after 24 hrs by Western blot analysis; format: functional, cell-based; in short: as §4
A549 [35] = experiment: Upregulation of p53 protein expression in human A549 cells at 100 nM after 24 hrs by Western blot analysis; format: functional, cell-based; in short: as §4

With CC[C@@]12CCCN3CCc4c(n(c5ccccc45)[C@H](c4ccc(O)c5c4N[C@@H]4CC[C@@]6(CC)CCCN7CC[C@@]54[C@H]76)C1)[C@H]32 [BISLEUCONOTHINE A] the Activity (A549 [1]) was “Dose-dependent effect”, the pIC50 (A549 [1]) was 5.10 and the Activity (A549 [2]) was “Active”. For the same compound, the Activity (A549 [3]) was “inactive”, the Activity (A549 [4]) was “Active” and the Activity (A549 [5]) was “inactive”. The Activity (A549 [6]) was “inactive”, the Activity (A549 [7]) was “inactive” and the Activity (A549 [8]) was “inactive”. The Activity (A549 [9]) was “inactive”, the Activity (A549 [10]) was “inactive” and the Activity (A549 [11]) was “inactive”. For the same compound, the Activity (A549 [12]) was “inactive”, the Activity (A549 [13]) was “inactive” and the Activity (A549 [14]) was “inactive”. For the same compound, the Activity (A549 [15]) was “tde”, the Activity (MCF7) was “Active” and the Activity (A549 [16]) was “Active”. For the same compound, the Activity (A549 [17]) was “Active”, the Activity (A549 [18]) was “Active” and the Activity (A549 [19]) was “Active”. The Activity [20] was “inactive”, the inhibition [21] was “Active” and the inhibition (A549 [22]) was “Active”. For the same compound, the inhibition (A549 [23]) was “Active”, the inhibition (A549 [24]) was “Active” and the Activity [25] was “inactive”. The Activity (A549 [26]) was “Active” and the Activity (A549 [27]) was “Active”.

With CC[C@]1(O)C[C@@H]2CN(CCc3c([nH]c4ccccc34)[C@@](C(=O)OC)(c3cc4c(cc3OC)N(C)[C@H]3[C@@](O)(C(=O)OC)[C@H](OC(C)=O)[C@]5(CC)C=CCN6CC[C@]43[C@@H]65)C2)C1 [VINBLASTINE] the Activity (A549 [28]) was “Dose-dependent effect”, the Activity (A549 [29]) was “Active” and the Activity (A549 [30]) was 30%. The Activity (A549 [31]) was 30%, the Activity (A549 [32]) was “Active” and the Activity (A549 [33]) was “Active”. The Activity (A549 [34]) was “Active” and the Activity (A549 [35]) was “Active”.
